The values that follow come from PMC3546530 (Cancer prevention research (Philadelphia, Pa.), 2012).

pIC50: −log10 of the molar value. Read-outs that look alike come from different tables or passages of the source. A value given as a limit tells only on which side of the number the result lay.

Experiment [1] deals with β-catenin in HCT 116 cells. The experiment in a line: β-Catenin levels. The experiment is classed as cell-based, human. As to conditions: HCT 116, 100 μmol/L. The procedure, abridged:
(§1)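 Cells were lysed in ice-cold membrane lysis buffer (Triton X-100, MgCl2, KCl, DTT, HEPES, NaF, protease inhibitors) or in nuclear lysis buffer (HEPES, NaCl, EDTA, 25% glycerol). Nuclear lysates were kept at 4° C with vortexing every 5 min for 1 h, then centrifuged. Protein was measured by Lowry, separated by 12% SDS-PAGE and moved to nitrocellulose. Blots were blocked in 5% BSA/0.05% Tween 20, probed with primary antibody overnight at 4° C and HRP secondary for 1 h, and read by ECL.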

Experiment [2] deals with HT-29, SW480, and HCT 116 colon tumor cell lines. Description: Growth assay. The class given is cell-based. As to conditions: Homo sapiens, 72 h, read-out: growth inhibition IC50. The procedure, abridged: (§2)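 Colon tumor cells were kept in RPMI-1640 with 5% FBS and 4 mmol/L glutamine at 37° C, 5% CO2. They were plated at 5,000 per well, left to adhere overnight, and exposed for 72 h to a 2-log range of test compound. Viability was measured as ATP content by CellTiter-Glo, relative to vehicle.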

Experiment [3] has as its target purified ovine COX-1 (Ovis aries, UniProt P05979). The experiment in a line: COX-1 colorimetric activity assay. The experiment is classed as biochemical.
Experiment [4] deals with purified ovine COX-2 (Ovis aries, UniProt P79208). The experiment in a line: COX-2 colorimetric activity assay. The experiment is classed as biochemical.
Experiment [5] has as its system LPS-stimulated U937 promonocytic cells. The experiment in a line: PGE2 production assay. The experiment is classed as cell-based, human. In outline:
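U937 promonocytic cells were differentiated with 10 nmol/L PMA for 48 h, washed, and plated at 1.0 × 10^6 cells per well to adhere overnight. They were stimulated with 10 μg/mL LPS and treated with test compound for 24 h. PGE2 in supernatants was measured by HTRF competitive FRET between a PGE2–d2 conjugate and an anti-PGE2 antibody.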

Experiment [6] has as its system HCT 116 colon tumor cells. Description: Proliferation assay. The experiment is classed as cell-based. As to conditions: Homo sapiens, HCT-116, 24 h, read-out: inhibition of cell proliferation. In outline:
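HCT 116 cells were seeded at 1.5 × 10^6 per 10-cm dish overnight, then serum-starved for 24 h. Test compound or vehicle (0.1% DMSO) was added in RPMI-1640 with 5% serum for 4 h, followed by 16 μmol/L EdU (final) for a further 18 h. EdU incorporation was read with Click-iT Alexa Fluor 488 by flow cytometry, ≥5,000 events, in triplicate.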

The test system of experiment [7] is HCT 116 colon tumor cells. The experiment in a line: Apoptosis assay. The experiment is classed as cell-based, human. As to conditions: 24 hours, vehicle 3%. In outline:
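HCT 116 cells were seeded at 1 × 10^6 per 10-cm dish and grown 48 h, then treated with test compound or vehicle for 24 h. Floating and attached cells were pooled, fixed in 10% neutral buffered formalin on ice for 15 min, and stained for DNA strand breaks by APO-BrdU TUNEL with AlexaFluor-488. TUNEL-positive cells were counted by flow cytometry, ≥5,000 events, in triplicate.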

In experiment [8] the test system is total cGMP hydrolysis in HT-29 whole-cell lysates. The experiment in a line: cGMP PDE activity in tumor cell lysate. The experiment is classed as biochemical, human. As to conditions: read-out: total cGMP hydrolysis IC50; HT-29 whole-cell lysate. In outline:
(§3)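 HT-29 cells were lysed in PDE activity buffer (20 mmol/L Tris-acetate, 5 mmol/L Mg acetate, 1 mmol/L EGTA, 1.0% Triton X-100, 50 mmol/L NaF, protease inhibitors, pH 7.4). Lysate protein was titrated to the mid portion of the activity curve.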

In experiment [9] the test system is total cAMP hydrolysis in HT-29 whole-cell lysates. Description: cAMP PDE activity in tumor cell lysate. The class given is biochemical, human. As to conditions: read-out: total cAMP hydrolysis IC50; HT-29 whole-cell lysate. The procedure, abridged:
as §3

Experiment [10] has as its target PDE1A (Homo sapiens, UniProt P54750). Description: Recombinant PDE isozyme assay. The class given is biochemical. In outline:
(§4)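 Purified recombinant human PDE isozymes were assayed by IMAP fluorescence polarization, in which binding of hydrolysed nucleotide to immobilised metal complexes raises polarization.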

For experiment [11], the target named is PDE1B (Homo sapiens, UniProt Q01064). Description: Recombinant PDE isozyme assay. The class given is biochemical. The procedure, abridged:
as §4

The target in experiment [12] is PDE1C (Homo sapiens, UniProt Q14123). The experiment in a line: Recombinant PDE isozyme assay. The experiment is classed as biochemical. In outline:
as §4

The target of experiment [13] is PDE2A (Homo sapiens, UniProt O00408). Description: Recombinant PDE isozyme assay. The experiment is classed as biochemical.
Sequence of PDE2A (O00408 whole entry): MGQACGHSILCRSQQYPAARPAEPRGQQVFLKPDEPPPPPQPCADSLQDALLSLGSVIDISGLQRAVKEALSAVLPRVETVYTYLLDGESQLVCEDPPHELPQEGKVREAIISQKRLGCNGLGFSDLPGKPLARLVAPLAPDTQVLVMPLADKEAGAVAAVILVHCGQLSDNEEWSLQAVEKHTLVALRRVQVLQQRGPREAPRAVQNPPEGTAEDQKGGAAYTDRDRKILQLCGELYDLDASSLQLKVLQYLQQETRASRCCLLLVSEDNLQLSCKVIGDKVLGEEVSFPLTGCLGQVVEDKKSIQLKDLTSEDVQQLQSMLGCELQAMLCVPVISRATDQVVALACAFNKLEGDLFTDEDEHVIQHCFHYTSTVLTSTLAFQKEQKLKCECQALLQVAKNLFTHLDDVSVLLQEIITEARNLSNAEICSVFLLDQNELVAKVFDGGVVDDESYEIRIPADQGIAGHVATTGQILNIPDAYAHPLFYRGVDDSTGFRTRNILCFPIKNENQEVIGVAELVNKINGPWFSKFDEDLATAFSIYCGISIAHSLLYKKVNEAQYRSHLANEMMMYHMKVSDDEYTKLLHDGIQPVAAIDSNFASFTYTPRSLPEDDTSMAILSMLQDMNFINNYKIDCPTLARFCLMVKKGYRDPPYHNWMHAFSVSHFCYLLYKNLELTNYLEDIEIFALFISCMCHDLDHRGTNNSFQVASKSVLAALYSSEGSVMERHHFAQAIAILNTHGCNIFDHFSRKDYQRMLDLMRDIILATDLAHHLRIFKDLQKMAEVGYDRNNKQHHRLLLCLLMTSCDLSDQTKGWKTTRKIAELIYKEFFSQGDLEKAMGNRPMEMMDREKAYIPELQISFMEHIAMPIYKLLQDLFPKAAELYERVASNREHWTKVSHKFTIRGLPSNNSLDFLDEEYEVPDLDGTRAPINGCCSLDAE
The target of experiment [14] is PDE3A (Homo sapiens, UniProt Q14432). The experiment in a line: Recombinant PDE isozyme assay. The experiment is classed as biochemical. The procedure, abridged:
as §4

Experiment [15] addresses PDE3B (Homo sapiens, UniProt Q13370). The experiment in a line: Recombinant PDE isozyme assay. The class given is biochemical. In outline: as §4
In experiment [16] the target is PDE4B (Homo sapiens, UniProt Q07343). Description: Recombinant PDE isozyme assay. The experiment is classed as biochemical. The procedure, abridged: as §4
For experiment [17], the target named is PDE5A (purified recombinant PDE5) (Homo sapiens, UniProt O76074). Description: Recombinant PDE isozyme assay. The experiment is classed as biochemical. The procedure, abridged:
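IMAP fluorescence polarization assay run on recombinant enzyme per kit instructions. Substrates: TAMRA-cGMP or fluorescein-cAMP, each at 50 nmol/L final. Hydrolysed cyclic nucleotide binds immobilized metal coordination complexes, raising polarization.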

In experiment [18] the target is PDE6C (Homo sapiens, UniProt P51160). Description: Recombinant PDE isozyme assay. The experiment is classed as biochemical. The procedure, abridged: as §4
Experiment [19] has as its target PDE7A (Homo sapiens, UniProt Q13946). The experiment in a line: Recombinant PDE isozyme assay. The class given is biochemical. In outline:
as §4

Experiment [20] deals with PDE8A (Homo sapiens, UniProt O60658). The experiment in a line: Recombinant PDE isozyme assay. The class given is biochemical. The procedure, abridged: as §4
The target in experiment [21] is PDE9A (Homo sapiens, UniProt O76083). The experiment in a line: Recombinant PDE isozyme assay. The experiment is classed as biochemical. The procedure, abridged:
as §4

Experiment [22] has as its target PDE11A (Homo sapiens, UniProt Q9HCR9). Description: Recombinant PDE isozyme assay. The class given is biochemical. The procedure, abridged:
as §4

In experiment [23] the test system is HCT 116 colon tumor cells. The experiment in a line: Growth assay. As to conditions: Homo sapiens, HCT-116, read-out: growth inhibition IC50. The experiment is classed as cell-based. In outline: as §2
Experiment [24] concerns HT-29 colon tumor cells. Description: Growth assay. As to conditions: Homo sapiens, HT-29, read-out: growth inhibition IC50. The class given is cell-based. In outline: as §2
In experiment [25] the test system is normal fetal human colonocytes (FHC). Description: Growth assay. The class given is cell-based.
The test system of experiment [26] is intracellular cGMP in HEK293 cells. Description: Intracellular cGMP levels. As to conditions: HEK293, 50 μmol/L SNP plus 1, 3, or 10 μmol/L compound. The experiment is classed as cell-based, human.
In experiment [27] the test system is PKG (VASP phosphorylation) in HT-29 cells. Description: PKG activation. As to conditions: HT-29, 5 μmol/L; remained elevated for 5 hours. The experiment is classed as cell-based, human.
In experiment [28] the test system is nuclear β-catenin in HT-29 cells. Description: Nuclear β-catenin levels. The class given is cell-based, human. The procedure, abridged:
as §1

Experiment [29] concerns survivin in HT-29 cells. The experiment in a line: Survivin expression. The class given is cell-based, human. As to conditions: 10 μmol/L, slightly longer duration than β-catenin decrease. In outline: as §1
Experiment [30] deals with cleaved caspase-3 in HT-29 cells. Description: Caspase-3 cleavage. The class given is cell-based, human. As to conditions: HT-29, 10 μmol/L. The procedure, abridged:
as §1

Experiment [31] deals with β-catenin–mediated Tcf transcriptional activity in HCT 116 cells. The experiment in a line: TOP/FOP-flash Tcf luciferase reporter assay. As to conditions: HCT 116, 24 hours. The class given is cell-based, human. In outline: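 HCT 116 cells in 24-well plates were cotransfected with 0.1 μg TOP-flash (wild-type Tcf sites) or FOP-flash (mutated sites, nonspecific control) plus 0.1 μg β-galactosidase vector. After 24 h treatment with test compound, luciferase activity was measured and normalised to β-galactosidase activity.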
For orientation: Reporter assays use an easily measured gene product as a stand-in for the process of interest.

Experiment [32] has as its system tumor cell growth. As to conditions: cited from earlier work.
Experiment [33] has as its system PDE5. As to conditions: cited from earlier work.

Sequence of PDE1B (Q01064 whole entry): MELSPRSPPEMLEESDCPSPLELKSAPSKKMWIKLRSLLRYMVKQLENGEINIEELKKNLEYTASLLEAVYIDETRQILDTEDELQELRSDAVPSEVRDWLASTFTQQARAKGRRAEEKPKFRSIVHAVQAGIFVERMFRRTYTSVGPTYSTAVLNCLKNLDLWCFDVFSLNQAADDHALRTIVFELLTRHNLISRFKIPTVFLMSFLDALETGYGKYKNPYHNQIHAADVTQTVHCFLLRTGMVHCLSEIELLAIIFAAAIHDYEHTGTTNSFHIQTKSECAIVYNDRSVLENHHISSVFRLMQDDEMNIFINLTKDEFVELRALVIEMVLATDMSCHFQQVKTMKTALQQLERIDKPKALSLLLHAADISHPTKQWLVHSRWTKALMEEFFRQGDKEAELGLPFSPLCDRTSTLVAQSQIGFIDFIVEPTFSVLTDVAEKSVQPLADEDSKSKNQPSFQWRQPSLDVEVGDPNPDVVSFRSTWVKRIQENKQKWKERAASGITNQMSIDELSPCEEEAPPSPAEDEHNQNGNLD
Sequence of PDE11A (Q9HCR9 whole entry): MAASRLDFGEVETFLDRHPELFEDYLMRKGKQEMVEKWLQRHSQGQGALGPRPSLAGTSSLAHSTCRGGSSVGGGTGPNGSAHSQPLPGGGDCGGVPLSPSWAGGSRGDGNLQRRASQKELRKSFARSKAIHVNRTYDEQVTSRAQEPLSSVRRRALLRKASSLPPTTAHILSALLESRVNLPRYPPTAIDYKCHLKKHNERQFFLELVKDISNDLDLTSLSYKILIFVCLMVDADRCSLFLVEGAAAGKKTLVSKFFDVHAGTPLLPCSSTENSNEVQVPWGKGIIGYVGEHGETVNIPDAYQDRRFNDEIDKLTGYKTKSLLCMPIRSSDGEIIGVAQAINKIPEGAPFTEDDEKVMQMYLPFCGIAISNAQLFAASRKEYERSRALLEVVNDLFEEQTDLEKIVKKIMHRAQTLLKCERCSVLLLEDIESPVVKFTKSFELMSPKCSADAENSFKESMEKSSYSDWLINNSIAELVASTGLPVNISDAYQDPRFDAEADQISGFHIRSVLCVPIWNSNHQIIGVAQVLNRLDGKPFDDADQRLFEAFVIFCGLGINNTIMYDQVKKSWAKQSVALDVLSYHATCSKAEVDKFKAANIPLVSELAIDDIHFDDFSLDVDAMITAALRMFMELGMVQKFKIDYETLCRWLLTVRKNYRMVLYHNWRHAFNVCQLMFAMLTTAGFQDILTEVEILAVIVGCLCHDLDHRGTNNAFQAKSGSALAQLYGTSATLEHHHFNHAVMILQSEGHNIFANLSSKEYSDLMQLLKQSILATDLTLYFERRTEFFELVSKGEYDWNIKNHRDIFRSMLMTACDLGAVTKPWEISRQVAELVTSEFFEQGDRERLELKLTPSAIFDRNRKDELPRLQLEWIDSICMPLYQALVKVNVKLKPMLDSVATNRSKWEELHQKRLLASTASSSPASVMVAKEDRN
Sequence of PDE3B (Q13370 whole entry): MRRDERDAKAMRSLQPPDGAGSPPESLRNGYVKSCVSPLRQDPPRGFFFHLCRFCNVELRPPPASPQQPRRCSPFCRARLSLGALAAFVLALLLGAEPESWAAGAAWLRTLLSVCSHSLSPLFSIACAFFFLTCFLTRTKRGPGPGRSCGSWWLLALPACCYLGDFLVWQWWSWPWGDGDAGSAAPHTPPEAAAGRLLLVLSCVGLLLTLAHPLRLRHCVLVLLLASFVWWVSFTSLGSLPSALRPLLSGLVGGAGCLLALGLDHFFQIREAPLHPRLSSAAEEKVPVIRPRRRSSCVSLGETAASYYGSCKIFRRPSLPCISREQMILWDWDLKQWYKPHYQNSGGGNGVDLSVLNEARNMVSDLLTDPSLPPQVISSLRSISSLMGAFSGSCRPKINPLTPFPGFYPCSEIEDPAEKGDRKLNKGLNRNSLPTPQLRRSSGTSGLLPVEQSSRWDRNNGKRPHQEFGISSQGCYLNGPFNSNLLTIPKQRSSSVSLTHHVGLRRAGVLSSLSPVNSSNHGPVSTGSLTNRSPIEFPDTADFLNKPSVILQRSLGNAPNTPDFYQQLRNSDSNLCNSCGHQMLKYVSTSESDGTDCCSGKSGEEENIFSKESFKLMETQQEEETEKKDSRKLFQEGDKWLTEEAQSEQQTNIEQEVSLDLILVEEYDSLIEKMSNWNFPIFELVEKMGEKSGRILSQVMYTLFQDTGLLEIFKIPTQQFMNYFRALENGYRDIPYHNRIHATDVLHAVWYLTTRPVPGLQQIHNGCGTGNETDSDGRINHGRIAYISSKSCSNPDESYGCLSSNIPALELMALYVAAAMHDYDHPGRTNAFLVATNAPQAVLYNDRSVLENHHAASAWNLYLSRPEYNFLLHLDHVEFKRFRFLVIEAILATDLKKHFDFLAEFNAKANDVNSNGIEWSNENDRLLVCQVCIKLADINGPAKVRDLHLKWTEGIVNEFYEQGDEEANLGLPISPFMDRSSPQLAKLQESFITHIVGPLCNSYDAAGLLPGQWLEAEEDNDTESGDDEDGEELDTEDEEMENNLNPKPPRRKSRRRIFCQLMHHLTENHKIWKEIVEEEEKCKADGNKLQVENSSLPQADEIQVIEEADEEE
Sequence of PDE3A (Q14432 whole entry): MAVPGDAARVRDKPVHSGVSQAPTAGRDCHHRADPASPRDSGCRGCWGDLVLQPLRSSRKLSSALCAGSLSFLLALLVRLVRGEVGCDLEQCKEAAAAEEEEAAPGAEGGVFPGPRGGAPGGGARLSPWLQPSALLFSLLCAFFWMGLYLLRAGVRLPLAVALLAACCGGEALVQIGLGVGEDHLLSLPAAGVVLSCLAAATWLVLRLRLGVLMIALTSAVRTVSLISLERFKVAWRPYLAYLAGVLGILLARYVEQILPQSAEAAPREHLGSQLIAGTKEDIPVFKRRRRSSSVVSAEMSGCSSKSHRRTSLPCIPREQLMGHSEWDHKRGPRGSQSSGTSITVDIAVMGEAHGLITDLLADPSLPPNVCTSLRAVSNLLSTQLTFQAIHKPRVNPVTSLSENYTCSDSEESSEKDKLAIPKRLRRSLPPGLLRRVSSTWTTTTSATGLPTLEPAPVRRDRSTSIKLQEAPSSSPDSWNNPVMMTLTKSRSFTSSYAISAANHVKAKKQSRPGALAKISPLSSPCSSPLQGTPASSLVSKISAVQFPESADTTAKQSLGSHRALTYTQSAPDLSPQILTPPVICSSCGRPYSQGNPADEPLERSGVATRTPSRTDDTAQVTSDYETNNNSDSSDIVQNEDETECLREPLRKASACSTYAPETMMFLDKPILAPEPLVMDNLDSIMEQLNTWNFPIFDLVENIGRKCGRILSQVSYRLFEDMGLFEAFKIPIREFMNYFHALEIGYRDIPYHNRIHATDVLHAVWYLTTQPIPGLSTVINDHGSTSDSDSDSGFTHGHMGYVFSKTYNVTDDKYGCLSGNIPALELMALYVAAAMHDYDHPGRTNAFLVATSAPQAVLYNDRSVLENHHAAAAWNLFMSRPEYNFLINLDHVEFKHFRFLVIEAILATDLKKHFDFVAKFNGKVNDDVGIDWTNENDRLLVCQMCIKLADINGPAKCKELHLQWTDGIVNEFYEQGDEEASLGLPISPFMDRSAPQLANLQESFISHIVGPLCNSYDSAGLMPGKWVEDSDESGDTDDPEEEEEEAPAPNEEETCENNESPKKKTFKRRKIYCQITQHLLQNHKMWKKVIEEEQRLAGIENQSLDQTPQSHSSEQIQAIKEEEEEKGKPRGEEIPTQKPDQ

`Nc1nc2c(nc(Br)n2[C@@H]2O[C@@H]3COP(=O)(O)O[C@H]3[C@H]2O)c(=O)[nH]1` [8-bromo-cGMP]: the “effect on β-catenin levels” value in experiment [1] is recorded as “suppress β-catenin levels”.

With `CC1=C(CCNCc2ccccc2)c2cc(F)ccc2/C1=C\c1ccc([S+](C)[O-])cc1` (stereo not drawn) [SBA, (Z)-N-benzyl-2-(5-fluoro-2-methyl-1-(4-(methylsulfinyl)benzylidene)-1H-inden-3-yl)ethanamine], the pIC50 (commonly the negative decadic logarithm of the IC50, by convention in mol/L) is 5.30 to 5.52 in experiment [2]; below 3.70 in experiment [3]; below 3.70 in experiment [4]; 5.10 in experiment [8]; below 3.70 in [9]; below 4.00 in experiment [10]. Moreover, the negative-log IC50 (pIC50) in experiment [10] (read-out: cAMP IC50, PDE 1A, cAMP substrate) was below 4.00; in [11], below 4.00; in [11] (read-out: cAMP IC50, PDE 1B, cAMP substrate), below 4.00; in [12] it was below 4.00; in [12] (read-out: cAMP IC50, PDE 1C, cAMP substrate) it was below 4.00; in experiment [13] it was below 4.00. The pIC50 was below 4.00 in experiment [13] (read-out: cAMP IC50, PDE 2A, cAMP substrate); below 4.00 in experiment [14]; below 4.00 in [14] (read-out: cAMP IC50, PDE 3A, cAMP substrate); below 4.00 in [15]; below 4.00 in experiment [15] (read-out: cAMP IC50, PDE 3B, cAMP substrate); 4.12 in [16]. In addition, the pIC50 in [17] is 5.05; in experiment [18], below 4.00; in experiment [19], below 4.00; in [20], below 4.00; in experiment [21], below 4.00; in experiment [22], below 4.00. Moreover, the pIC50 in experiment [22] (read-out: cAMP IC50, PDE 11A, cAMP substrate) is below 4.00; in [23] it was 5.30; in experiment [24] it was 5.30; in [25] (Homo sapiens, read-out: growth inhibition IC50) it was 4.48. In [5] (LPS 10 μg/mL, 24 hours treatment), the “suppression of PGE2 production” value is “ineffective”. Moreover, the inhibition at 50 µM in experiment [6] stood at 86%. The “apoptotic (TUNEL-positive) cells” value in experiment [7] (50 μmol/L) turned out to be 75%. For the same compound, the “fold higher IC50 in FHC than in colon tumor cell lines” value in experiment [25] (FHC vs HT-29 and HCT 116) is on record as above 6 fold. For the same compound, the “effect on intracellular cGMP (luminescence)” value in experiment [26] was “rapid and sustained increase in luminescence”. Further, in experiment [27], the “time to increased phospho-VASP levels” value was at most 1 h. Also, the “time to reduced nuclear levels of β-catenin” value in experiment [28] is at most 1 h. In experiment [29], the expression of survivin entry was “decreased”. For the same compound, the “levels of cleaved caspase-3” value in experiment [30] was “increased”. The “β-catenin–mediated Tcf transcriptional activity” value in experiment [31] is recorded as “significant decrease”.

Take `CCCc1nn(C)c2c(=O)[nH]c(-c3cc(S(=O)(=O)N4CCN(C)CC4)ccc3OCC)nc12` [sildenafil]: in experiment [32], the “tumor cell growth inhibitory activity” value is “completely inactive”.

Turning to `CSc1ccc(/C=C2/C(C)=C(CC(=O)O)c3cc(F)ccc32)cc1` [sulindac sulfide, Sulindac sulfide, reference compound], the pIC50 in experiment [2] was 3.92 to 4.05; in experiment [3] (read-out: COX-1 inhibition IC50, purified ovine COX-1), 5.70; in experiment [5] (Homo sapiens, U-937, 24 h, read-out: suppression of PGE2 production IC50), 6.15; in experiment [8], 4.31; in experiment [9], 3.88. In addition, the “apoptotic (TUNEL-positive) cells” value in experiment [7] (100 μmol/L) amounted to 12%.

`CN1CC(=O)N2[C@H](c3ccc4c(c3)OCO4)c3[nH]c4ccccc4c3C[C@@H]2C1=O` [tadalafil]: the “concentrations required to inhibit tumor cell growth” value in [32] is recorded as “micromolar levels”. Also, in experiment [33], the “concentrations required to inhibit PDE5 in cell-free assays” value was “nanomolar levels”.
